Measurements from ChEMBL document CHEMBL1148529, “Isatin compounds as noncovalent SARS coronavirus 3C-like protease inhibitors” (J Med Chem, 2006).

target: T1, Papain (Carica papaya, UniProt P00784); assay: Inhibition of papain
T1 sequence (P00784 whole entry): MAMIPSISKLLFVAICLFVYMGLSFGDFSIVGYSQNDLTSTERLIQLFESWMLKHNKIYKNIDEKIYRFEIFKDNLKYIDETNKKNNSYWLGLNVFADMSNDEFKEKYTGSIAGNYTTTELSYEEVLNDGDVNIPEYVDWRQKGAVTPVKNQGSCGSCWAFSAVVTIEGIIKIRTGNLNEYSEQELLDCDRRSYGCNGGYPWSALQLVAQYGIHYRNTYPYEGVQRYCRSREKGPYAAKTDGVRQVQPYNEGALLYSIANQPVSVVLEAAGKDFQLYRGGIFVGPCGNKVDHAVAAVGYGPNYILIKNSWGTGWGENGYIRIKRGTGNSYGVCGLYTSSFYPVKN
Method in brief: (§1)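 HPLC-based activity assay with substrate S0120 at 400 µM. Enzyme levels: papain 4.5 µM, chymotrypsin 0.45 µM, trypsin 0.23 µM. IC50 determined from HPLC measurements.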

SMILES | IC50 [µM]
NC(=O)c1ccc2c(c1)C(=O)C(=O)N2Cc1ccc2ccccc2c1 | 11

target: Trypsin (Homo sapiens, UniProt P07477+P07478+P35030); assay: Inhibition of trypsin; format: protein assay; method in brief: as §1

SMILES | IC50 [µM]
NC(=O)c1ccc2c(c1)C(=O)C(=O)N2Cc1ccc2ccccc2c1 | 352

target: Replicase polyprotein 1a (Severe acute respiratory syndrome-related coronavirus) (UniProt P0C6U8); assay: Inhibition of SARS CoV 3C-like protease at 100 uM

SMILES | inhibition [%]
COC(=O)c1ccc2c(c1)C(=O)C(=O)N2C | < 25
O=C(O)c1ccc2c(c1)C(=O)C(=O)N2Cc1ccc2ccccc2c1 | 46
CCCCN1C(=O)C(=O)c2cc(C(=O)OC)ccc21 | < 25
CN1C(=O)C(=O)c2cc(C(=O)O)ccc21 | < 25
NC(=O)c1ccc2c(c1)C(=O)C(=O)N2 | < 25
CCCN1C(=O)C(=O)c2cc(C(=O)OC)ccc21 | < 25
COC(=O)c1ccc2c(c1)C(=O)C(=O)N2Cc1ccc2ccccc2c1 | < 25
O=C1Nc2ccc(C(=O)O)cc2C1=O | < 25
CCCN1C(=O)C(=O)c2cc(I)ccc21 | 25
CCCCN1C(=O)C(=O)c2cc(C(=O)O)ccc21 | < 25
CCCN1C(=O)C(=O)c2cc(C(=O)O)ccc21 | < 25
O=C(O)c1ccc2c(c1)C(=O)C(=O)N2Cc1ccccc1 | < 25
CN1C(=O)C(=O)c2cc(I)ccc21 | < 25
COC(=O)c1ccc2c(c1)C(=O)C(=O)N2Cc1ccccc1 | < 25
O=C1Nc2ccc(I)cc2C1=O | < 25

target: Replicase polyprotein 1a (Severe acute respiratory syndrome-related coronavirus, UniProt P0C6U8); assay: Inhibition of SARS CoV 3C-like protease

SMILES | IC50 [µM] | Ki [µM]
NC(=O)c1ccc2c(c1)C(=O)C(=O)N2Cc1ccccc1 | 12.5 | –
O=C1C(=O)N(Cc2ccccc2)c2ccc(I)cc21 | 50 | 50
CN1C(=O)C(=O)c2cc(C(N)=O)ccc21 | 71 | 71

target: T2, Human rhinovirus A protease (Human rhinovirus sp., UniProt Q4U254); assay: Inhibition of human rhinovirus 14 3C protease; parameters: species or system rhinovirus B14
T2 sequence (Q4U254 whole entry): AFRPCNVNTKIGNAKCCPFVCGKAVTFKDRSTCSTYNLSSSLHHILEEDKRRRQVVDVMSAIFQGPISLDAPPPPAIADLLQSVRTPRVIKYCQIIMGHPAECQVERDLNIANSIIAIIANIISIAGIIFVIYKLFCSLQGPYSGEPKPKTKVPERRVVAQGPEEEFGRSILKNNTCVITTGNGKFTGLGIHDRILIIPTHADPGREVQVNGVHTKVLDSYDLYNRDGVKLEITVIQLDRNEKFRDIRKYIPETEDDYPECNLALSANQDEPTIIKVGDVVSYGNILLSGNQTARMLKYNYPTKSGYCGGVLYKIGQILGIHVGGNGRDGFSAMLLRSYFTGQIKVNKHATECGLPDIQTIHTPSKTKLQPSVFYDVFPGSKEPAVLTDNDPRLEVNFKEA

SMILES | IC50 [µM]
NC(=O)c1ccc2c(c1)C(=O)C(=O)N2Cc1ccc2ccccc2c1 | 0.004

target: Chymotrypsinogen B (Homo sapiens, UniProt P17538); assay: Inhibition of chymotrypsin; method in brief: as §1
Sequence (P17538 34-164 limits assumed, other chains not shown): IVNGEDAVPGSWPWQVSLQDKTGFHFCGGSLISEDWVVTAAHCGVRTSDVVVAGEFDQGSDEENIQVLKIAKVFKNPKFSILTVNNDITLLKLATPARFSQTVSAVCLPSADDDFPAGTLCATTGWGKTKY
Sequence (P17538 167-263 limits assumed, other chains not shown): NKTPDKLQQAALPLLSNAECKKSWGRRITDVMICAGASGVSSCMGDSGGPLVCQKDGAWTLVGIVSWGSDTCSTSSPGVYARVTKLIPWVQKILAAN

SMILES | IC50 [µM]
NC(=O)c1ccc2c(c1)C(=O)C(=O)N2Cc1ccc2ccccc2c1 | 34
